Measured values published in ChEMBL document CHEMBL1130199, “Differentiation between partial agonists and neutral 5-HT1B antagonists by chemical modulation of 3-[3-(N,N-dimethylamino)propyl]-4-hydroxy- N-[4-(pyridin-4-yl)phenyl]benzamide (GR-55562)” (J Med Chem, 1997).

Tests used:
[1] = target: T1, 5-hydroxytryptamine receptor 1B (Homo sapiens, UniProt P28222); assay: Intrinsic activity for Antagonism of 5-hydroxytryptamine 1B receptor-mediated stimulation of [35S]GTP gamma S binding; format: functional
Method in brief: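 [35S]GTPγS binding to C6-glia/h5-HT1B membranes (20–120 μg protein) in 20 mM Hepes pH 7.4 with 30 μM GDP, 100 mM NaCl, 3 mM MgCl2 and 0.2 mM ascorbate. Compound was incubated 30 min at 25 °C, then 500 pM [35S]GTPγS was added for 30 min. Emax is given as % of the response to 10 μM 5-HT, and EC50 is relative to each compound's own maximum. Mean ± SD of 2–4 experiments, each in triplicate.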

[2] = Antagonism of the zolmitriptan-mediated response tested at 1 uM; format: functional
Method in brief: (§1)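 Membranes of C6-glia cells stably expressing h5-HT1B were preincubated with zolmitriptan concentration series, with or without antagonist (1 μM or 10 μM), in 20 mM Hepes pH 7.4 containing 30 μM GDP, 100 mM NaCl, 3 mM MgCl2 and 0.2 mM ascorbic acid, 30 min at 25 °C. [35S]GTPγS (500 pM) was then added for 30 min. pA2 was derived from concentration ratios. Mean ± SD of 2–4 experiments, each in triplicate.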

[3] = target: T1, 5-hydroxytryptamine receptor 1B; assay: Binding affinity for 5-hydroxytryptamine 1B receptor in C6-glial transfected cell type using [3H]GR-125743 as radioligand
Method in brief: (§2)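 Radioligand binding on membranes from HeLa/HA7 cells (h5-HT1A), transfected Cos-7 cells (h5-HT1D) or C6-glia cells stably transfected with h5-HT1B. Values are mean or mean ± SD of 2–3 independent experiments, each in triplicate.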

[4] = target: T1, 5-hydroxytryptamine receptor 1B; assay: Binding affinity for 5-hydroxytryptamine 1B receptor in C6-glial transfected cell type using [3H]5-CT as radioligand; method in brief: as §2
[5] = target: T2, 5-hydroxytryptamine receptor 1A (Homo sapiens, UniProt P08908); assay: Binding affinity for 5-hydroxytryptamine 1A receptor in HeLa transfected cell type using [3H]8-OH-DPAT as radioligand; method in brief: as §2
T2 sequence (P08908 whole entry): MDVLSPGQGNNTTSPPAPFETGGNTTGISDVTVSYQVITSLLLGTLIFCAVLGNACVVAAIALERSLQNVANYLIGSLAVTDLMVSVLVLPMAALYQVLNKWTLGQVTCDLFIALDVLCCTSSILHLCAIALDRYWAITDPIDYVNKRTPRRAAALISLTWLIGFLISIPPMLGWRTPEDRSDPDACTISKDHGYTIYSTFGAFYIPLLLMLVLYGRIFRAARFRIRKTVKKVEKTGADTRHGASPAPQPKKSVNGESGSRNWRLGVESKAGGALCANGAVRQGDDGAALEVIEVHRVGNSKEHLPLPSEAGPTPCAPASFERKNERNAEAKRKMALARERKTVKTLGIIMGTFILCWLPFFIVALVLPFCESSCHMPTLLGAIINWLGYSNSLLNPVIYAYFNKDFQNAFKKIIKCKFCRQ

[6] = target: 5-hydroxytryptamine receptor 1D (Homo sapiens, UniProt P28221); assay: Binding affinity for 5-hydroxytryptamine 1D receptor in Cos-7 transfected cell type using [3H]5-CT as radioligand; method in brief: as §2
[7] = Determined KB value of the compound; format: functional; method in brief: as §1
[8] = Antagonism of the zolmitriptan-mediated response tested at 10 uM; format: functional; method in brief: as §1

Sequence of 5-hydroxytryptamine receptor 1D (P28221 whole entry): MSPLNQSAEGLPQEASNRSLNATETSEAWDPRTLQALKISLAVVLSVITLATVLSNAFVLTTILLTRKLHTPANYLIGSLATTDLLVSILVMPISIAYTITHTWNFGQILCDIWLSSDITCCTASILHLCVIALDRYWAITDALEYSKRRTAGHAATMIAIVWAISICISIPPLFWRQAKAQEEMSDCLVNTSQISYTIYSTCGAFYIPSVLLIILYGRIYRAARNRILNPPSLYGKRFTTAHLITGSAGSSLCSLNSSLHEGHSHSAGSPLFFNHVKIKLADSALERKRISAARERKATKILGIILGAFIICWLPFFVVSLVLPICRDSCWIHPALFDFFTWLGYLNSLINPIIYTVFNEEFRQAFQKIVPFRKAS
T1 sequence (P28222 whole entry): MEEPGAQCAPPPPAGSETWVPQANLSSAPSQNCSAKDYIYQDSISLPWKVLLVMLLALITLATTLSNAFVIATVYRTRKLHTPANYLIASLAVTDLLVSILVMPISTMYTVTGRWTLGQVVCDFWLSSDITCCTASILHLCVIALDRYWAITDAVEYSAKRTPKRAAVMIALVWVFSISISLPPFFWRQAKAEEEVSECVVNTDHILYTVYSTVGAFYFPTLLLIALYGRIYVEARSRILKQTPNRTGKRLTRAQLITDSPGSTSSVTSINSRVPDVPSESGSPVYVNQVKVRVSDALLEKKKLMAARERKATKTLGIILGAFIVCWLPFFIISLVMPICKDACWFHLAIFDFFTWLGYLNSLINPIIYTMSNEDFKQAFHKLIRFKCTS

CN(C)CCCc1cc(C(=O)Nc2ccc(-c3ccncc3)cc2)ccc1O [GR-55562]
Activity [1]: -3.7 | EC50 [2]: 3000 nM | Ki [3]: 14 nM | Ki [4]: 12.1 nM | Ki [5]: 842 nM | Ki [6]: 700 nM | Kb [7]: 21.3 nM

COc1ccc(C(=O)Nc2ccc(-c3ccncc3)cc2)cc1CCCN(C)C
Activity [1]: 4 | EC50 [2]: 2850 nM | Ki [3]: 15.4 nM | Ki [4]: 70.1 nM | Ki [5]: > 1000 nM | Ki [6]: 540 nM | Kb [7]: 22.7 nM

COc1ccc(C(=O)Nc2ccc(-c3ccncc3)cc2)cc1C#CCN(C)C
Activity [1]: 32.3 | EC50 [8]: 837 nM | Ki [3]: 22.3 nM | Ki [4]: 16.2 nM | Ki [5]: > 1000 nM | Ki [6]: 1200 nM

COc1ccc(C(=O)Nc2ccc(-c3ccncc3)cc2)cc1/C=C/CN(C)C
Activity [1]: 23 | EC50 [8]: 4300 nM | Ki [3]: 18.8 nM | Ki [4]: 13.6 nM | Ki [5]: > 1000 nM | Ki [6]: 560 nM

COc1ccc(C(=O)Nc2ccc(-c3ccncc3)cc2)cc1C=CCN(C)C
Activity [1]: 2.3 | EC50 [2]: 3300 nM | Ki [3]: 6.1 nM | Ki [4]: 19 nM | Ki [5]: 633 nM | Ki [6]: 169 nM | Kb [7]: 19.4 nM
